From PubChem BioAssay
S1P1 ag-PAM = agonists and agonism potentiators of human S1P1 receptor. AID 449. activation, % at 9.5 µM. P21453. S1P1 CRE-bla cells, forskolin, beta-lactamase FRET, potentiator mode; S1P1 agonist co-added at EC20, 2 nM; 100% = saturating reference agonist, 0% = basal. 56,000 tested, 0.57% active;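 active = activation above a cutoff set at the mean activation of all tested compounds plus 3 SD, cut at about 54% in these data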;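 also: forskolin at 4 µM as EC80 and the EC20 agonist is SEW2871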
Target sequence (P21453 whole entry, looked up): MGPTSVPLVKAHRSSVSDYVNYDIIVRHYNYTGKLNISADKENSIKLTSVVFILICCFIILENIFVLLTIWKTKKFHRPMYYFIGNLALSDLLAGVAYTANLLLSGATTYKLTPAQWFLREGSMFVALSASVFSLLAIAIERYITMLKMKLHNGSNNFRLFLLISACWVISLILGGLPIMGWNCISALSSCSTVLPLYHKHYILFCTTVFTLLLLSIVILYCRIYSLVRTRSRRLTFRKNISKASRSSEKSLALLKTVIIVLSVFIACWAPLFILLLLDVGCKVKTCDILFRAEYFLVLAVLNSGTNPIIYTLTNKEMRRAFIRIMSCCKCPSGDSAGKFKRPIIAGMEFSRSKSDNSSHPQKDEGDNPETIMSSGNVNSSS
SKBR3 24h inh = SK-BR-3 proliferation inhibitors; SK-BR-3 viability, CellTiter-Glo ATP luminescence, 24 h; hits give low values; viability, % at 10 µM; 41,000 tested, 0.47% active; AID 847;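 active = viability at or below the median of all test compounds minus 3 SD, in both replicates if run twice, cut at about 45% in these data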
Jurkat viability = reduces viability or proliferation of Jurkat cells; Jurkat E6.1 viability, ATP luminescence, 48 h; inhibition, % at 4 µM; 56,000 tested, 1.2% active;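 active = inhibition above the mean inhibition of all tested compounds plus 3 SD, cut at about 28% in these data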
HEK293 NFkB inh = lowers PMA/ionomycin-induced NF-kB signal in HEK293 cells. HEK-293 NF-kB luciferase reporter, luminescence. inhibition, % at 3 µM. 62,000 tested, 0.21% active. AID 465;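 active = inhibition above the mean of all tested compounds plus 3 SD, cut at about 40% in these data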
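Timing: 1 h pretreatment, 16 h stimulation, 37 °C; system: HEK-293 cells with stable firefly luciferase reporter driven by four HIV NF-kB elements; doses: 3 µM once, 0.30% DMSO; measured by: luciferase luminescence; control set: DMSO and 10 µM reference inhibitor; repeats: single test; reagent: PMA plus ionomycin mix as NF-kB-activating stimulus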
Large screens that a line does not name were inactive. The list is not random: actives were taken first. Their share in the collection is about 1.9%.

COC(=O)c1ccccc1NC(=O)C1CC(=O)N(c2ccccc2)C1 (stereo not drawn)	none (no result: SKBR3 24h inh)
O=C(CSc1nc(-c2ccc(F)cc2)cs1)N1CCN(C(=O)c2ccco2)CC1	none (no result: SKBR3 24h inh)
Cc1cccc(N2CCN(C(=O)c3ccc(CS(=O)(=O)c4ccccc4C)o3)CC2C)c1 (stereo not drawn)	Jurkat viability 94, HEK293 NFkB inh 42 (no result: SKBR3 24h inh)
Cc1cc(NC(=O)CCCS(=O)(=O)c2nc(-c3cccs3)cc(C(F)(F)F)n2)no1	SKBR3 24h inh 36.8, Jurkat viability 100.1
COc1ccc(C)cc1-n1nnnc1SCc1cc(=O)n2cc(C)ccc2n1	none (no result: SKBR3 24h inh)
O=C(NC1CCCCC1)/C(=N\O)c1ccccn1	none
CCOC(=O)c1[nH]c(C)c(C(=O)Nc2cc(OC)ccc2OC)c1C	Jurkat viability 79.9 (no result: SKBR3 24h inh)
COc1ccc(-n2nnc3c(SCC(=O)N4CCN(c5ccccc5)CC4)ncnc32)cc1	none (no result: SKBR3 24h inh)
COc1cc(C2C(C#N)=C(C)NC3=C2C(=O)c2ccccc23)cc(OC)c1OC (stereo not drawn)	Jurkat viability 99.6, HEK293 NFkB inh 43.0
CCCN1Cc2cccc(C(=O)Nc3ccc(N4CCN(CC)CC4)cc3)c2C1=O	none (no result: SKBR3 24h inh)
CCOc1ccc(-c2nc(-c3ccccc3)no2)cc1OCC	S1P1 ag-PAM 107.5 (no result: SKBR3 24h inh)
CCNC(=O)c1ccccc1NC(=O)c1cccc(S(=O)(=O)N2CCC(C)CC2)c1	none
Cc1cccc(NC(=O)CNc2cc(C)ccc2C)c1	none (no result: S1P1 ag-PAM, Jurkat viability)
Cc1cc(NC(=O)CSc2nnc3c(C)cc4c(C)ccc(C)c4n23)no1	Jurkat viability 90
N#Cc1c(NC(=O)CSc2nc(N)cc(=O)[nH]2)sc2c1CCCCCC2	Jurkat viability 56
O=C(Cc1ccc(-n2cccc2)cc1)NCc1cccs1	Jurkat viability 70.9
O=C(Nc1ccc2c(c1)OCCO2)c1ccc2nccnc2c1	none
CCOC(=O)Nc1cc(=O)c2ccccc2o1	Jurkat viability 90 (no result: SKBR3 24h inh)
Cc1ccc(OCCn2cc(/C(N)=N/O)c3ccccc32)cc1C	S1P1 ag-PAM 68
O=C1c2ccccc2C(=O)N1CCCc1nc2ccccc2c(=O)n1-c1cccnc1	none
CCCCOc1ccc(NC2=NC3(CCCC3)N=C(N)N2)cc1	none (no result: S1P1 ag-PAM)
Cn1c(C(=O)O)c(CC(=O)NCC2COc3ccccc3O2)c2ccccc21 (stereo not drawn)	none
COC(=O)/C(=C1/Oc2cc(C)oc(=O)c2S1)C(F)(F)F	SKBR3 24h inh 38 (no result: Jurkat viability, HEK293 NFkB inh)
CC1CCCC(NC(=O)c2cn(C)c3ccc(S(=O)(=O)N4CCCC4)cc3c2=O)C1C (stereo not drawn)	none
O=C(CSc1nnnn1C1CC2CCC1C2)Nc1ccnc2ccccc12 (stereo not drawn)	Jurkat viability 100, HEK293 NFkB inh 58 (no result: S1P1 ag-PAM)
O=C(COc1ncnc2ccc(Br)cc12)Nc1ccc(N2CCOCC2)cc1	none (no result: SKBR3 24h inh)
CS(=O)(=O)N1CCc2cc(S(=O)(=O)Nc3ccc4c(c3)OCCO4)ccc21	Jurkat viability 28 (no result: SKBR3 24h inh)
COc1cc(NC(=O)c2ccco2)c(OC)cc1NC(=O)CSc1nnc(-c2cccs2)n1C	SKBR3 24h inh 42
CCOC(=O)C(C)Oc1cccc2c(=O)n(CC(=O)NCc3ccc4c(c3)OCO4)ccc12 (stereo not drawn)	Jurkat viability 87 (no result: SKBR3 24h inh)
COC(=O)c1cc(NC(=O)c2c(Cl)nc3sccn23)cc(C(=O)OC)c1	SKBR3 24h inh 26
COc1ccc(C(=O)/C=C/Nc2cc(C)on2)cc1	none (no result: S1P1 ag-PAM, Jurkat viability, HEK293 NFkB inh)
CCCCCCn1ccc(=N)cc1	Jurkat viability 40.9
CC(=O)N=c1c(C#N)cc2c(=O)n3cccc(C)c3nc2n1CC(C)C	none
CCN(CC)c1ccc2cc(C(=O)Nc3ccccn3)c(=O)oc2c1	none (no result: Jurkat viability, HEK293 NFkB inh)
CCOc1ccc(NC(=O)c2oc3ccccc3c2NC(=O)C(C)C)cc1	none (no result: SKBR3 24h inh)
COC(=O)c1cn(CCOc2ccccc2)c2ccccc12	none
CCOC(=O)Cc1csc(NC(=O)c2ccc(Br)s2)n1	S1P1 ag-PAM 65.5
COc1ccc(C(=O)c2ccc(N3CCOCC3)cc2)c(OC)c1	none (no result: Jurkat viability, HEK293 NFkB inh)
COc1cccc(C2=CC(c3cccc(OC)c3OC(F)F)n3nnnc3N2)c1 (stereo not drawn)	none
CCOC(=O)C1(C)NC(c2ccc(OC)cc2OC)C2C(=O)N(c3cccc(OC)c3)C(=O)C21 (stereo not drawn)	none
COc1ccc(C(=O)CN2C(=O)C(C)(C)Oc3ccc(C(=O)N4CCCCCC4)cc32)cc1	none
O=C(NCc1ccc2c(c1)OCO2)C1CCCN1C(=O)Nc1cccc(Cl)c1 (stereo not drawn)	SKBR3 24h inh 33.7
Cc1ccc(C)c(N2CCN(C(=O)c3ccc(CS(=O)(=O)c4ccccc4C)o3)CC2)c1	Jurkat viability 40 (no result: SKBR3 24h inh)
CN(C)S(=O)(=O)c1ccc(N2CCN(S(=O)(=O)c3ccc(F)cc3)CC2)c(Cl)c1	Jurkat viability 34
Cc1ccc(-c2noc(C3CCCN(C(=O)c4c(F)cccc4F)C3)n2)cc1 (stereo not drawn)	SKBR3 24h inh 28
COc1ccc(OC)c(C2C=C(c3ccc(C)c(C)c3)Nc3nnnn32)c1 (stereo not drawn)	none
COc1ccc(S(=O)(=O)N2CCCN(S(=O)(=O)c3ccc(OC)cc3C)CC2)c(C)c1	none
CCCn1c(Nc2nc3ccccc3n2C)nc2ccccc21	SKBR3 24h inh 9.8
CCOc1ccc(-c2nc(-c3ccncc3)no2)cc1OCC	S1P1 ag-PAM 110.6
